Laboratory results: ChEMBL document CHEMBL1123657, “Anthrapyrazole anticancer agents. Synthesis and structure-activity relationships against murine leukemias” (J Med Chem, 1987)

What was measured:
[1] = test system: L1210; assay: Tested in vitro against murine L1210 leukemia.; type: functional, cell-based; details: Mus musculus
[2] = test system: P388; assay: Optimal dose per injection in mg/kg required to inhibit growth of P388 leukemia cells in mice; type: functional, Mus musculus
Summary of the method: (§1)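 P388 leukemia implanted ip in mice; drug given ip on days 1 and 5 (ip/ip; D1,5), dosed in mg/kg per injection. Read-out is treated/control (T/C, %) with cures counted, reported at the optimal dose.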

[3] = test system: P388; assay: Inhibition of P388 leukemia cells in mice, measured as percent treated to the control values with the number of 30 day survivors; type: functional, Mus musculus; summary of the method: as §1
[4] = test system: P388; assay: Activity against P388 leukemia cells in mice, by intraperitoneal dosing and net log tumor cell kill was reported; type: functional, Mus musculus

| SMILES | IC50 [1] | Dose [2] | T/C [3] | Activity [4] |
| --- | --- | --- | --- | --- |
| CCN(CC)CCn1nc2c3c(c(NCCNCCO)ccc31)C(=O)c1ccccc1-2.Cl | 32 nM | 25 mg/kg | 169% | 2.6 |
| CNCCNc1ccc2c3c(nn2CCN)-c2c(O)ccc(O)c2C(=O)c13 | 700 nM |  |  |  |
| CCN(CC)CCNc1ccc2c3c(nn2CCO)-c2c(O)ccc(O)c2C(=O)c13.Cl | 730 nM | 400 mg/kg | 190% | 4.6 |
| Cl.O=C1c2c(O)ccc(O)c2-c2nn(CCNCCO)c3ccc(NCCN4CCOCC4)c1c23 | 650 nM | 50 mg/kg | 177% | 2.9 |
| Cl.O=C1c2ccccc2-c2nn(CCNCCO)c3ccc(NCCO)c1c23 | 750 nM | 25 mg/kg | 139% | 0.1 |
| Br.CCN(CC)CCn1nc2c3c(c(NCCNC)ccc31)C(=O)c1c(O)ccc(O)c1-2 | 7400 nM | 25 mg/kg |  | >7.1 |
| Cl.O=C1c2c(O)ccc(O)c2-c2nn(CCO)c3ccc(NCCN4CCOCC4)c1c23 | 1100 nM | 400 mg/kg | 122% | -1.2 |
| Cl.O=C1c2ccccc2-c2nn(CCO)c3ccc(NCCNCCO)c1c23 | 1800 nM | 25 mg/kg | 125% | -0.9 |
| CN(C)CCn1nc2c3c(c(NCCN)ccc31)C(=O)c1c(O)ccc(O)c1-2.Cl | 220 nM | 12.5 mg/kg | 263% | >6.6 |
| CCN(CC)CCNc1ccc2c3c(c4ccccc4c(O)c13)N=N2.Cl | 1500 nM | 400 mg/kg | 111% | -1.4 |
| CN(C)CCNc1ccc2c3c(nn2CCO)-c2c(O)ccc(O)c2C(=O)c13.Cl | 15 nM | 200 mg/kg | 283% | 6.6 |
| CCN(CC)CCn1nc2c3c(c(NCCN4CCOCC4)ccc31)C(=O)c1ccccc1-2.Cl | 480 nM | 400 mg/kg |  | >6.8 |
| Cl.NCCCNc1ccc2c3c(nn2CCCNCCO)-c2c(O)ccc(O)c2C(=O)c13 | 1800 nM | 100 mg/kg | 185% | 3.4 |
| Cl.NCCNc1ccc2c3c(nn2CCO)-c2c(O)ccc(O)c2C(=O)c13 | 480 nM | 100 mg/kg | 196% | 6.8 |
| Cl.OCCNCCNc1ccc2c3c(c4ccccc4c(O)c13)N=N2 | 2200 nM | 100 mg/kg | 126% | -0.8 |
| Cl.NCCNc1ccc2c3c(nn2CCN)-c2c(O)ccc(O)c2C(=O)c13 | 480 nM | 12.5 mg/kg | 221% | 5.6 |
| CCN(CC)CCNc1ccc2c3c(nn2CCN(CC)CC)-c2c(O)ccc(O)c2C(=O)c13.Cl | 550 nM | 100 mg/kg | 180% | 3.5 |
| Cl.NCCn1nc2c3c(c(NCCNCCO)ccc31)C(=O)c1ccccc1-2 | 80 nM | 25 mg/kg |  | 3.7 |
| CCN(CC)CC(O)Cn1nc2c3c(c(NCCNCCO)ccc31)C(=O)c1c(O)ccc(O)c1-2.Cl (stereo unspecified) | 840 nM | 12.5 mg/kg | 223% | 5.3 |
| Cl.O=C1c2c(O)ccc(O)c2-c2nn(CCNCCO)c3ccc(NCCNCCO)c1c23 | 740 nM | 6.25 mg/kg |  | 4.6 |
| CN(C)CCCn1nc2c3c(c(NCCCN)ccc31)C(=O)c1c(O)ccc(O)c1-2.Cl | 800 nM | 25 mg/kg | 212% | 4 |
| Cl.Cn1nc2c3c(c(NCCNCCO)ccc31)C(=O)c1c(O)ccc(O)c1-2 | 150 nM | 100 mg/kg |  | 2.9 |
| CN(C)CCNc1ccc2c3c(nn2CCNCCO)-c2c(O)ccc(O)c2C(=O)c13.Cl | 230 nM | 12.5 mg/kg | 250% | >6.6 |
| Cl.NCCn1nc2c3c(c(NCCCNCCO)ccc31)C(=O)c1c(O)ccc(O)c1-2 | 870 nM | 6.25 mg/kg | 194% | 3.4 |
| Cl.Cn1nc2c3c(c(NCCN)ccc31)C(=O)c1c(O)ccc(O)c1-2 | 240 nM | 12.5 mg/kg | 138% | 0 |
| CN(C)CCNCCNc1ccc2c3c(nn2CCNCCO)-c2c(O)ccc(O)c2C(=O)c13.Cl | 760 nM | 50 mg/kg | 254% | >6.8 |
| Cl.Cn1nc2c3c(c(NCCNCCO)ccc31)C(=O)c1ccccc1-2 | 710 nM | 100 mg/kg | 136% | -0.2 |

| SMILES | IC50 [1] | Dose [2] | T/C [3] | Activity [4] |
| --- | --- | --- | --- | --- |
| CCN(CC)CCn1nc2c3c(c(NCCN4CCN(C(=O)OCc5ccccc5)CC4)ccc31)C(=O)c1ccccc1-2 | 390 nM |  |  |  |
| CN(C)CCNCCn1nc2c3c(c(NCCNCCO)ccc31)C(=O)c1c(O)ccc(O)c1-2.Cl | 1400 nM | 50 mg/kg | 226% | >6.8 |
| CCN(CC)CCn1nc2c3c(c(NCCNC)ccc31)C(=O)c1ccccc1-2.Cl | 27 nM | 25 mg/kg | 138% | 0.7 |
| CN(C)CCNCCNc1ccc2c3c(nn2CCCN)-c2c(O)ccc(O)c2C(=O)c13.Cl | 640 nM | 25 mg/kg | 228% | 5.6 |
| CN(C)CCNCCNc1ccc2c3c(nn2CCN)-c2c(O)ccc(O)c2C(=O)c13.Cl | 930 nM | 50 mg/kg | 242% | 6.4 |
| CN(C)CCCn1nc2c3c(c(NCCNCCO)ccc31)C(=O)c1c(O)ccc(O)c1-2.Cl | 590 nM | 12.5 mg/kg |  | 5.4 |
| CCCCCCNc1ccc2c3c(nn2CCN(CC)CC)-c2ccccc2C(=O)c13.Cl | 2000 nM | 200 mg/kg | 110% | -1.4 |
| CCN(CC)CCNc1ccc2c3c(nn2C)-c2ccccc2C(=O)c13.Cl | 670 nM | 400 mg/kg | 98% | -1.5 |
| Cl.Cn1nc2c3c(cccc31)C(=O)c1c(NCCNCCO)cccc1-2 | 1200 nM | 200 mg/kg | 118% | -1.3 |
| Cl.NCCNc1ccc2c3c(nn2CCNCCO)-c2ccccc2C(=O)c13 | 69 nM | 25 mg/kg |  | 4.4 |
| CN(C)CCN(C)c1ccc2c3c(nn2CCNCCO)-c2c(O)ccc(O)c2C(=O)c13.Cl | 630 nM | 12.5 mg/kg |  | 4.9 |
| CCN(CC)CCCCNc1ccc2c3c(nn2CCN(CC)CC)-c2ccccc2C(=O)c13.Cl | 620 nM | 25 mg/kg | 107% | -1.4 |
| Cl.O=C1c2c(NCCNCCO)cccc2-c2nn(CCNCCO)c3cccc1c23 | 390 nM | 12.5 mg/kg | 133% | -0.3 |
| CN(C)CCNc1ccc2c3c(nn2CCNCCO)-c2ccccc2C(=O)c13.Cl | 32 nM | 6.25 mg/kg | 174% | 3.1 |
| CN(C)CCNCCNc1ccc2c3c(nn2CC(O)CO)-c2c(O)ccc(O)c2C(=O)c13.Cl (stereo unspecified) | 2200 nM | 400 mg/kg | 281% | 6.7 |
| COCCn1nc2c3c(c(NCCNCCO)ccc31)C(=O)c1c(O)ccc(O)c1-2.Cl | 1600 nM | 100 mg/kg | 140% | 0.3 |
| CCN(CC)CCNc1ccc2c3c(nn2CCNCCO)-c2c(O)ccc(O)c2C(=O)c13.Cl | 510 nM | 50 mg/kg |  | >6.7 |
| CN(CCO)CCn1nc2c3c(c(NCCNCCO)ccc31)C(=O)c1c(O)ccc(O)c1-2.Cl | 330 nM | 12.5 mg/kg |  | 4.2 |
| CCN(CC)CCNc1ccc2c3c(nn2C)-c2c(O)ccc(O)c2C(=O)c13.Cl | 450 nM | 400 mg/kg | 152% | 1.3 |
| Cl.NCCNCCNc1ccc2c3c(nn2CCNCCO)-c2c(O)ccc(O)c2C(=O)c13 | 330 nM | 25 mg/kg | 277% | >6.6 |
| Cl.NCCNc1ccc2c3c(nn2CCNCCO)-c2c(O)ccc(O)c2C(=O)c13 | 1600 nM | 3.12 mg/kg | 197% | 4.8 |
| CN(C)CCCn1nc2c3c(c(NCCN)ccc31)C(=O)c1c(O)ccc(O)c1-2.Cl | 200 nM | 12.5 mg/kg | 230% | 6.6 |
| CNCCn1nc2c3c(c(NCCNCCO)ccc31)C(=O)c1c(O)ccc(O)c1-2.Cl | 440 nM | 3.12 mg/kg | 324% | >6.8 |
| Cl.O=C1c2c(O)ccc(O)c2-c2nn(CCNCCO)c3ccc(NCCCNCCO)c1c23 | 1800 nM | 6.25 mg/kg | 254% | >6.8 |
| CN(C)CCn1nc2c3c(c(NCCCN)ccc31)C(=O)c1c(O)ccc(O)c1-2.Cl | 540 nM | 12.5 mg/kg | 208% | 4.7 |
| NCCCNc1ccc2c3c(nn2CCN)-c2c(O)ccc(O)c2C(=O)c13 | 310 nM |  |  |  |
| CCN(CC)CCNc1ccc2c3c(nn2CC(O)CN(CC)CC)-c2c(O)ccc(O)c2C(=O)c13.Cl (stereo unspecified) | 1300 nM | 100 mg/kg |  | 1.2 |
